Jurkat tox 60K = cytotoxicity toward Jurkat cells. Jurkat E6.1 viability, ATP luminescence, 48 h. hit rate 1.2% among 56,000. inhibition, % at 4 µM. AID 463;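 active = inhibition above the mean inhibition of all tested compounds plus 3 SD, cut at about 28% in these data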
M1 agonist = activates the M1 muscarinic receptor; CHO-M1 cells, Fluo-4 calcium fluorescence, agonist mode; hits give high values; B-score at 10 µM; hit rate 3% among 64,000; AID 626;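 active = fluorescence rise, raw or as B-score row- and column-corrected plate score, outside the 99.7% band of its plate's samples, either direction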
mHtt clearance = mutant huntingtin protein clearance; HeLa Exon1htt(103Q)mCFP, aggregate imaging; zero = plate's median compound well; inhibition, % at 1.5 µM; hit rate 0.42% among 47,000; AID 853;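 active = inhibition of aggregate fluorescence above about 70%, also judged a hit by eye on the cell image, limit read from the data, passing the limit was not always enough; inconclusive = no rule stated for this call; inactive = not judged a hit on image review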;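 also: cells exposed to compound for three days before fixation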
D1 allo mod = D1 dopamine receptor (human) allosteric modulation. P21728. HEK293 D1, CRE-luciferase, dopamine EC30 potentiation; actives deviate in either direction. B-score at 10 µM. hit rate 5.9% among 58,000;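 active = luminescence count or its row- and column-corrected plate score outside the 99.7% band of the plate's sample wells, on either side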
Target sequence (P21728 whole entry, looked up): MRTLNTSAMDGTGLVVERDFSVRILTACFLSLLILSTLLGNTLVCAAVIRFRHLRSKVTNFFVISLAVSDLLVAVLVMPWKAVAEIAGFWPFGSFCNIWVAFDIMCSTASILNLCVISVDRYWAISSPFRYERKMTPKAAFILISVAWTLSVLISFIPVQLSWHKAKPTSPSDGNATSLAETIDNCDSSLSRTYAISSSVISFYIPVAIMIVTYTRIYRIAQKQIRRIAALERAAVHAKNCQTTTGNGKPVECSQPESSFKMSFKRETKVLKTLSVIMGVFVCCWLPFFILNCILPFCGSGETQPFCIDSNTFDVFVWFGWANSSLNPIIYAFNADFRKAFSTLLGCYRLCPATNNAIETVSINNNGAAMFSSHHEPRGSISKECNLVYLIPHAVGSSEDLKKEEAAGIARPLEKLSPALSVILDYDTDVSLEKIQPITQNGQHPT
M1 antag = antagonists of rat M1 muscarinic receptor; P08482; CHO-M1 cells, Fluo-4 calcium, ACh EC80 antagonist mode; hits give low values; B-score at 10 µM; hit rate 3.4% among 64,000; AID 628;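 active = calcium fluorescence response, raw or row-and-column corrected B-score, differing from the plate sample mean either way at a set confidence level, mostly lower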
HEK293 NFkB inh = inhibitors of the PMA/ionomycin-induced NF-kB reporter in HEK293 cells | HEK-293 NF-kB luciferase reporter, luminescence | inhibition, % at 3 µM | hit rate 0.21% among 62,000 | AID 465;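 active = inhibition above the mean of all tested compounds plus 3 SD, cut at about 40% in these data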;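 also: 0% = stimulated DMSO wells and 100% = 10 µM reference inhibitor 5653914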
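System – HEK-293 cells with stable firefly luciferase reporter driven by four HIV NF-kB elements · Doses – one dose, 3 µM · Schedule – 1 h compound pre-incubation, 16 h PMA/ionomycin at 37 °C · Technique – luminescence from luciferase substrate reagent · Measure – percent inhibition normalized per plate to DMSO and reference-inhibitor controls · Replicates – tested once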
M1 antag conf = confirmation of rat M1 muscarinic receptor antagonists. hit rate 43% among 1,700. shares compounds with M1 antag. CHO-M1 cells, Fluo-4 calcium, ACh EC80 antagonism; hits give low values. calcium response (max-min fluorescence) at 10 µM;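 active = calcium response below the same-plate mean of wells given acetylcholine alone at its 80%-effect dose, minus 3 SD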;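 also: raw fluorescence intensity difference in arbitrary instrument units and not normalized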
mGluR4 antag = selectivity test for M1 antagonists: human mGluR4 receptor. CHO-mGluR4 calcium flux, Fluo-4 fluorescence, glutamate EC80; hits give low values. shares compounds with M1 antag. fluorescence response (max-min) at 10 µM. hit rate 0.9% among 1,700;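 active = fluorescence response below the plate's average for near-maximal glutamate wells, less 3 SD of those wells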;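 also: raw unnormalized fluorescence span taken in the window right after glutamate addition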
D1 PAM confirm = confirmation of human D1 dopamine receptor allosteric modulators. shares compounds with D1 allo mod. HEK293 D1 CRE-luciferase, dopamine EC30 potentiation; hits give high values. luminescence at 10 µM. hit rate 88% among 2,200;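 active = luminescence in either of two replicates above the same-plate mean plus 3 SD of the low-dose dopamine control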
D1 no dopamine = activates D1 CRE-luciferase signal without dopamine present. shares compounds with D1 allo mod. HEK293 D1 CRE-luciferase, luminescence, no dopamine; hits give high values. luminescence at 10 µM. hit rate 0.8% among 1,900. AID 646; in the data active = luminescence above about 3900
Isoprot counter = alters isoproterenol CRE-luciferase response in HEK293 cells; AID 647; hit rate 63% among 2,200; shares compounds with D1 allo mod; HEK293 D1 CRE-luciferase, isoproterenol EC30 counter-screen; hits give high values; luminescence at 10 µM;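 active = luminescence in either replicate above plate mean of wells with a partly effective reference agonist dose plus 3 SD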;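 also: isoproterenol raises cAMP through native beta-adrenoceptor Gs so signal bypasses D1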
* marks the source's active call; other numbers are inactive results; u = inconclusive; x = no result shown. The list is not random: actives were taken first. Their share in the collection is about 9.5%.

SMILES | Jurkat tox 60K | M1 agonist | mHtt clearance | D1 allo mod | M1 antag | HEK293 NFkB inh | D1 PAM confirm | D1 no dopamine | Isoprot counter | others
CCC(=NCCC1=CCCCC1)c1c(O)[nH]c(=O)[nH]c1=O | -5 | -1.3 | x | 5.4* | 0.43 | 8 | 16104* | 1808 | 3944*
CSc1nnc(C2CCNCC2)n1C | 4 | -0.29 | x | -0.0071 | -0.027 | 14 | x | x | x
O=C(c1ccc2nc3ccc(Cl)cc3c(=O)n2c1)N1CCC2(CC1)OCCO2 | x | -0.042 | x | 2.1 | 0.055 | 8 | x | x | x
Fc1ccc(NC2=NCCS2)cc1Cl | 1 | -1.8 | 8 | 4.1* | -0.14 | -2 | 11272* | 1372 | 3996
CC(C)[C@@]1(NC(=O)[C@@H]2C=C3c4cccc5[nH]cc(c45)C[C@H]3N(C)C2)O[C@@]2(O)[C@@H]3CCCN3C(=O)[C@H](Cc3ccccc3)N2C1=O | x | 60* | x | 34* | 0.73 | x | 18320* | 19392* | 36764*
CCOC(=O)c1c(C)n(Cc2ccccc2)c2ccc(OCC(O)Cn3nc(C)nc3C)cc12 (stereo unspecified) | 6 | 1.9 | x | 4.5* | -1.5 | 4 | 17284* | 1904 | 5888*
CN1C(=O)c2ccccc2Sc2ccc(C(=O)N3CCC4(CC3)OCCO4)cc21 | x | 0.32 | -34 | 9.6* | 0.17 | 18 | 5288 | x | 2560
CCn1c(O)c(C(=O)CC2NCCc3ccccc32)c(=O)n(CC)c1=S (stereo unspecified) | x | -0.48 | -18 | x | -1.5 | x | x | x | x
CCOc1ccc(C2(C#N)CC[N+](C)(C)CC2)cc1 | x | x | -5 | x | x | x | x | x | x
CCOc1ccccc1-n1c(O)c(C=Nc2ccc(N(CC)CC)cc2)c(=O)[nH]c1=O | x | 8.7 | x | -1.3 | -1.8 | x | x | x | x
CC1CCC(C(=O)NC(C(=O)N2CCC3(CC2)OCCO3)C(C)C)CC1 (stereo unspecified) | -5 | -0.094 | -86 | 0.079 | 0.045 | 18 | x | x | x
CCOc1ccc(-n2c(O)c(C=NCCN3CCNCC3)c(=O)[nH]c2=O)cc1 | x | 0.55 | x | -0.22 | -0.032 | x | x | x | x
CC(=NCc1cccnc1)c1c(O)n(Cc2ccccc2)c(=O)[nH]c1=O | 5 | 0.17 | x | 2.1 | -0.25 | 0 | x | x | x
CCCCn1c(=O)c(C(=O)Nc2nc3ccccc3[nH]2)c(O)c2ccccc21 | -12 | -0.85 | x | -0.53 | 0.25 | 13 | x | x | x
COC(=O)c1c(C)[nH]c(C(=O)C(Cc2ccccc2)N(C)C)c1C (stereo unspecified) | -2 | -0.92 | x | 9.7* | -0.13 | 10 | 4780 | 1584 | 2408
CCCCn1c(=O)c(C(=O)Nc2cnccn2)c(O)c2ccccc21 | -4 | -0.69 | x | 6.8* | 1.1 | 16 | 8352* | 1312 | 3092
CCCCN1C(=O)C(C2c3ccccc3C(=O)N2Cc2ccccc2)C(=O)NC1=S (stereo unspecified) | x | x | 18 | x | x | x | x | x | x
COc1cccc(CNC2CN3CCC2CC3)c1OC (stereo unspecified) | -4 | 0.22 | -28 | 1.9 | -5.1* | 19 | x | x | x | M1 antag conf=392*;mGluR4 antag=196
CC12CN3CN(C1)CC(c1ccccc1)(C3)C2=O | x | x | -56 | x | x | x | x | x | x
O=C1CN=C(c2ccccc2)c2oc3ccc(Br)cc3c2N1 | -8 | 0.018 | 41 | 7.4* | 0.17 | 7 | 15276* | x | 4176*
Cc1ccccc1NC1=NCCCS1 | 0 | 1.2 | x | -1 | -1.7 | 18 | x | x | x
CC(=O)c1c(O)n(C)c(=S)n(-c2ccccc2)c1=O | -10 | 0.42 | x | 3.1* | 0.7 | 13 | 10036* | 1820 | 2956
CCOC(=O)c1c(N)n(Cc2ccco2)c2nc3ccccc3nc12 | 10 | -0.002 | -21 | 0.6 | -0.29 | -15 | x | x | x
CC1(C)CN=C(Nc2nc3ccccc3s2)S1 | -4 | 2.8 | x | 2.9* | -0.37 | -36 | 8344* | 1008 | 2828
CCCC1(CCC)C(=O)NC(=NCc2ccccc2)NC1=O | 7 | 0.68 | x | -0.32 | 0.03 | 20 | x | x | x
SMILES | Jurkat tox 60K | M1 agonist | mHtt clearance | D1 allo mod | M1 antag | HEK293 NFkB inh | D1 PAM confirm | D1 no dopamine | Isoprot counter | others
CC(=O)c1cccc(NC2=NCC(C)S2)c1 (stereo unspecified) | 0 | 0.95 | -22 | 5.6* | -0.25 | 8 | 8688* | 1744 | 3220*
O=P(NS(=O)(=O)c1ccc(Br)cc1)(Oc1ccccc1)Oc1ccccc1 | x | x | 19 | x | x | x | x | x | x
CCC(=NCc1cccnc1)c1c(O)n(Cc2ccccc2)c(=O)[nH]c1=O | 6 | -0.094 | -37 | 4.8* | -1.4 | 13 | 11204* | 1512 | 2944*
CCCC(=O)C1C(=O)NC(=O)NC1=O | -2 | 0.1 | -68 | -0.024 | 0.82 | 15 | x | x | x
Clc1cccc(Cl)c1C1N2CCCN12 (stereo unspecified) | x | x | -75 | x | x | x | x | x | x
O=C(CCN1C(=O)COc2ccccc21)N1CCC2(CC1)OCCO2 | 1 | 0.73 | -18 | 3.8* | -1.7 | 0 | 5480 | x | 2376
CCc1nnc(NC(=O)CCc2nc(C3=CCN(C)CC3)no2)s1 | 1 | x | x | -0.86 | x | 8 | x | x | x
CCCCn1c(O)c(C(C)=NC(C)c2ccccc2)c(=O)[nH]c1=O (stereo unspecified) | 6 | 0.48 | x | 9.7* | 1.6 | 14 | 17520* | 1544 | 3888*
CCCCc1nc(N2CCNCC2)c(C#N)c2c1CSC(C)(C)C2 | x | -0.32 | -23 | x | -9.8* | x | x | x | x | M1 antag conf=61*;mGluR4 antag=220
CCC(=NC1CC1)c1c(O)n(C2CCCCC2)c(=O)[nH]c1=O | 6 | -0.26 | -27 | 17* | 0.052 | 13 | 12336* | 1856 | 4136*
CCC1(CC)C(=O)NC(=NCCc2c[nH]c3ccccc23)NC1=O | -2 | -0.069 | -6 | 4.8* | 0.98 | 7 | 6976* | 1520 | 4428

Screening results as filed in PubChem.
